# Assay results of several laboratories.
# Lines come from different studies, so protocols differ.
# Target: Calcium/calmodulin-dependent protein kinase kinase 2 (CAMKK2, Homo sapiens, UniProt Q96RR4)
Structure (SMILES),test,conditions,measurement,value
CCC1(CC)NC(=O)c2c(c3ccc(Cl)c(Cl)c3n2C)C1C#N (centres unmarked),"thermal stability, DSF",10 µM,ΔTm,0.3 °C
O=C(O)c1cc(-c2ccc(C3CCNCC3)cc2)c2ccc(-c3ccc(C(F)(F)F)cc3)cc2c1,"cell-free assay, competition with immobilised ligand",1 µM,remaining binding,100%
Cc1ccc(C(=O)NCc2ccsc2)cc1C#Cc1cn(C(C)C)c2ncnc(N)c12,"enzyme activity, inhibitor",1 µM,activity vs control,110%
Cc1ccc(NC(=O)c2ccc(C)c(C(F)(F)F)c2)cc1C#Cc1nn(C2CCC(O)CC2)c2ncnc(N)c12 (centres unmarked),cell-free assay,10 µM,remaining signal,55%
c1ccc(CNc2nc(N3CCOc4ccccc43)nc3c2CCCC3)cc1,"target engagement in cells, inhibitor, chemoproteomics",20 mM,inhibition,0.1%
CS(=O)(=O)Nc1cccc(-c2csc(NC(=O)CSc3nc4nccnc4c(=O)n3CCc3ccccc3)n2)c1,"enzyme activity, inhibitor",10 µM,inhibition,4%
CC(C)(C)c1nc(-c2cccc(NS(=O)(=O)c3c(F)cccc3F)c2F)c(-c2ccnc(N)n2)s1,"enzyme activity, inhibitor, radiometric",1 µM,remaining activity,113%
CN1CC(Oc2cnc(C#N)cc2-c2ccn3nc(NC(=O)C4CC4)cc3c2)C1,"enzyme activity, inhibitor",1 µM,inhibition,5%
CCN1CCC2(CC1)NC(=O)c1c(c3ccc(Cl)c(Cl)c3n1C)C2C#N (racemic),"thermal stability, DSF",10 µM,ΔTm,0.5 °C
O=C(Nc1cnn(-c2csc(C(=O)NC3COC3)c2)c1)Nc1c(F)cccc1Cl,"enzyme activity, inhibitor",5 µM,remaining activity,81%
O=C(NCc1ncc(C(F)(F)F)cc1Cl)c1ccc2c(c1)C1(CCS(=O)(=O)CC1)[C@H](C1CC1)N2S(=O)(=O)c1ccc(F)cc1,"cell-free assay, competition with immobilised ligand",1 µM,remaining binding,100%
FC(F)c1nc2ccccc2n1-c1nc(N2CCOCC2)nc(N2CCOCC2)n1,"enzyme activity, inhibitor",10 µM,remaining activity,87%
CNC(=O)c1cc(Oc2ccc(NC(=O)Nc3ccc(Cl)c(C(F)(F)F)c3)cc2)ccn1,cell-free assay,0.5 µM,remaining signal,103%
CCOCCn1cc(C(=O)Nc2ccc(-n3nc(-c4cccnc4)cc3C(F)(F)F)cn2)ccc1=O,"cell-free assay, competition with immobilised ligand",1 µM,remaining binding,100%
O=C1NC(=O)c2cc(Nc3ccc(F)cc3)c(Nc3ccc(F)cc3)cc21,cell-free assay,0.5 µM,remaining signal,88.3%
Nc1nc(Nc2ccccc2)sc1C(=O)c1c(F)cccc1F,"enzyme activity, inhibitor",10 µM,remaining activity,12%
COc1cc(Nc2cnc(C#N)c(O[C@H](C)CN(C)C)n2)ncc1-c1cnn(C)c1,"enzyme activity, inhibitor, radiometric",1 µM,remaining activity,103%
Cc1c[nH]c2nccc(Oc3c(F)cc(Nc4cc(Cl)nc(N)n4)cc3F)c12,"cell-free assay, competition with immobilised ligand",0.1 µM,remaining binding,98%
Oc1cccc(-c2nc(N3CCOCC3)c3oc4ncccc4c3n2)c1,"enzyme activity, inhibitor",10 µM,remaining activity,114%
CCCOc1ccc([C@H]2[C@H](C(=O)O)[C@@H](c3ccc4c(c3)OCO4)CN2CC(=O)Nc2c(CC)cccc2CC)cc1,"cell-free assay, competition with immobilised ligand",1 µM,remaining binding,93%
Cn1c2c(Cl)c(Cl)ccc2c2cc[nH]c(=O)c21,"thermal stability, DSF",10 µM,ΔTm,0.6 °C
O=C(O)c1ccc2c3c1cccc3c(=O)n1c3ccccc3nc21,cell-free assay,0.5 µM,remaining signal,7.88%
O=C(Nc1ccc(Oc2ccc(F)cc2)cc1)N1CCc2ncccc2[C@H]1c1ccc(F)cc1,"cell-free assay, competition with immobilised ligand",1 µM,remaining binding,100%
COc1cc(/C=C/C(=O)CC(=O)/C=C/c2ccc(O)c(OC)c2)ccc1O,"enzyme activity, inhibitor",1 µM,activity vs control,44%
COc1cccc2c(NCc3ccccc3)nc(-n3c(N)nc4ccccc43)nc12,"target engagement in cells, inhibitor, chemoproteomics",20 mM,inhibition,-5.8%
CS(=O)(=O)c1cc(C2(NC(=O)c3cncc4c3cnn4-c3ccc(F)cc3)CC2)ccn1,"cell-free assay, competition with immobilised ligand",1 µM,remaining binding,75%
FC(F)(F)Oc1cccc(-c2cnc3ccc(-c4ccncc4)nn23)c1,"enzyme activity, inhibitor, radiometric",5 µM,activity vs control,60%
COc1ccc2c(c1)O[C@H](c1ccc(OC)c(OC)c1)C[C@@H]2NC(=O)C1(c2ccc3c(c2)OC(F)(F)O3)CC1,"cell-free assay, competition with immobilised ligand",1 µM,remaining binding,100%
CN(C)c1nccc(-c2cnc3ncccn23)n1,binding,1 µM,remaining binding,100%
